# From PubChem
# An excerpt weighted towards active compounds, which were near 3.1% of everything screened.
# MPTP inh: mitochondrial permeability transition pore inhibitors, primary screen, biochemical, isolated mouse mitochondria, absorbance. Ca2+ swelling absorbance, 30 min. inhibition, % at 10 µM. 360,000 tested, 1.4% active. AID 602449, 2012;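 active means inhibition of 50% or more, scaled per plate between neutral and stimulator controls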;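 further: 0% = DMSO wells given calcium and 100% = 1 mM EGTA wells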
# aDG glyco up: activators of alpha-DG glycosylation, primary screen, uHTS, Pro5-aDG cells, AlphaScreen; alpha-DG glycosylation AlphaScreen (IIH6); 0% Pro5, 100% B10-LARGE cell signal; AID 624168, 2012; 360,000 tested, 0.22% active; activation, % at 10 µM;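 active means activation of at least 8% versus controls, or a plate z-score of at least 8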;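 further: Pro5 are CHO cells carrying HIG-tagged alpha-DG that lacks glycosylation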
# ADAM10 inh: human ADAM10 inhibitors, primary screen, biochemical, QFRET, HTS. recombinant ADAM10, EDANS/DABCYL FRET peptide cleavage, 3 h. inhibition, % at 7 µM. 370,000 tested, 0.62% active;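 active means inhibition above a per-campaign cutoff equal to the mean of compounds falling between control-based bounds plus 3 SD, cut at about 20% in these data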;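 further: 0% = DMSO wells while the 100% control is not disclosed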
# Target sequence (O14672 214-748 limits assumed): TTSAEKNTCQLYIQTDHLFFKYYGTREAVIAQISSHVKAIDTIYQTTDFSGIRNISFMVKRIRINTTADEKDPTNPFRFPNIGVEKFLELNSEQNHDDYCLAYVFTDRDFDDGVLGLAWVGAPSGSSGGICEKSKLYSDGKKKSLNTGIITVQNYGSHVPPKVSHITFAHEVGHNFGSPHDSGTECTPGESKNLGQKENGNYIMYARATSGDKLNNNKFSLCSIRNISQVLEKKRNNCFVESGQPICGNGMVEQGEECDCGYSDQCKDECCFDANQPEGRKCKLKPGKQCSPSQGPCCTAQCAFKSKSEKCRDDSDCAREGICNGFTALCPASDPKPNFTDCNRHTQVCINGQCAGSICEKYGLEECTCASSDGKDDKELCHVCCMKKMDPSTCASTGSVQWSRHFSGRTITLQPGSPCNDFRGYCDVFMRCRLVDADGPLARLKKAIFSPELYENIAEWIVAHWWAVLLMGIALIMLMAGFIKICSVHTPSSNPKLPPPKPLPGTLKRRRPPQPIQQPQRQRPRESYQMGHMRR
# Lipid droplet: inhibitors of hepatocyte lipid droplet formation, primary screen, imaging, high-throughput imaging, BODIPY stain; AML12 mouse hepatocytes, oleate lipid droplets; inhibition, % at 6.5 µM; AID 1656, 2009; 240,000 tested, 0.4% active;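 active means lipid droplet intensity inhibited by at least 50%, with more than 500 cells counted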
#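 Assay system: AML12 mouse liver cells | Compound: 6.5 µM single-point dosing | Schedule: Overnight exposure | Technique: Fluorescence imaging, 20x objective, two fields per well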
# V-ATPase pHluor: regulators of yeast V-ATPase proton pumping, primary screen, pHLuorin cytosolic pH fluorescence. response, % at 10 µM. S. cerevisiae. 350,000 tested, 0.37% active. AID 504577, 2011; in the data active means response mostly above about 7.3%, no sharp cut-off; inactive means mostly below about 5.4%; further: actives read high
# ADAM17 inh: ADAM17 inhibitors, primary screen, biochemical, QFRET; recombinant ADAM17, EDANS/DABCYL FRET peptide cleavage; inhibition, % at 6.95 µM; 370,000 tested, 0.83% active; AID 720648, 2013;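 active means inhibition above the mean of compounds lying between control limits plus 3 SD, set per campaign, cut at about 8.5% in these data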;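 further: 0% = DMSO-only wells as the low control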
# ADAM10 ctr: ADAM10 inhibitors, counter-screen for ADAM17 exosite inhibitor project, biochemical, FRET, human ADAM10. shares compounds with ADAM17 inh. recombinant ADAM10, EDANS/DABCYL FRET peptide cleavage, 3 h. inhibition, % at 6.95 µM. 2,900 tested, 47% active. AID 743256, 2014;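 active means mean inhibition over the triplicate runs exceeds the activity threshold set in the earlier primary screen, cut at about 20% in these data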;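 further: 0% = DMSO wells and 100% = marimastat wells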
# ADAM17 confirm: ADAM17 inhibitors, hit retest, confirmation, biochemical, QFRET peptide cleavage. inhibition, % at 6.95 µM. 2,900 tested, 65% active. shares compounds with ADAM17 inh. recombinant ADAM17, EDANS/DABCYL QFRET peptide cleavage;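 active means mean inhibition across replicates above the hit cutoff set in the primary screen, cut at about 8.5% in these data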;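 further: 0% = DMSO wells and 100% = marimastat wells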
# The depositor's hits bear a star; i = inactive; x = not tested or not shown.
SMILES,MPTP inh,aDG glyco up,ADAM10 inh,Lipid droplet,V-ATPase pHluor,ADAM17 inh,ADAM10 ctr,ADAM17 confirm
CCCC[C@@H]1CNCCN1CCc1cc(C(F)(F)F)cc(C(F)(F)F)c1,0.6,1.2,4.0,x,0.0,9.0*,-0.1,0.0
C=CCSC1=C(C#N)C(c2ccccc2Cl)C(C(=O)c2cccs2)C(O)(C(F)(F)F)N1 (stereo unspecified),11.7,0.4,8.1,9.0,2.9,8.6*,11.9,8.4
Cc1cc(NC(=O)COC(=O)c2cc([N+](=O)[O-])ccc2N2CCOCC2)ccc1Br,0.7,0.4,16.5,x,-5.4,8.7*,45.7*,19.4*
CC1CCC(C(C)C)C(OCC(O)CN2CCOCC2)C1 (stereo unspecified),-0.4,-0.2,-7.2,-2.5,5.0,-2.7,x,x
O=[N+]([O-])c1cc(Br)c(O)c(C=Nc2ccc(N3CCOCC3)cc2)c1,12.5,0.2,0.6,0.2,-2.3,-0.4,x,x
Fc1cccc(CCN2C(=S)NC[C@@H]2CC2CCCCC2)c1,-0.4,1.7,10.5,2.9,-2.3,10.8*,19.2,6.9
COc1ccc(NC(=O)NN2CCN(C)CC2)cc1OC,-1.5,-0.3,6.6,-2.4,1.9,0.1,x,x
C[C@H]1CN([C@@H](C)CO)C(=O)c2cc(NC(=O)C3CCCCC3)ccc2O[C@H]1CN(C)Cc1ccc(-c2ccccc2)cc1,-1.3,2.9,15.7,x,-4.9,11.3*,31.5*,18.2*
CN(C)S(=O)(=O)Nc1cccc(NC(=O)CC23CC4CC(CC(C4)C2)C3)c1,0.0,0.0,1.0,0.5,-1.6,-1.2,x,x
COc1ccc(NC(=O)CCSc2ccc(C)cc2)cc1S(=O)(=O)Nc1ccccc1Cl,17.1,0.2,16.3,-20.1,-1.4,3.6,x,x
CCOC(=O)C1=CCN(S(=O)(=O)c2ccccc2C)C1c1ccc(Cl)c(Cl)c1 (stereo unspecified),0.3,-0.1,16.3,x,x,12.9*,11.2,7.4
COc1ccc(C)cc1NC(=O)CN(C)S(=O)(=O)c1ccc2c(c1)CCCN2C(C)=O,-0.4,-0.3,6.7,-10.7,2.8,9.0*,7.1,7.0
CC1CCc2nc(NC(=O)CN3CCN(c4ccccc4)CC3)sc2C1 (stereo unspecified),-9.0,-0.3,-1.9,2.1,5.0,-1.6,x,x
O=C(C1CCCN1S(=O)(=O)c1ccc(Cl)s1)N1CCN(c2ccccc2)CC1 (stereo unspecified),x,x,-5.8,x,x,3.6,x,x
Cc1cccc(N(CC(=O)Nc2ccccc2-c2ccccc2)S(=O)(=O)c2ccccc2)c1C,1.1,0.0,16.3,-3.1,-0.8,9.3*,28.2*,16.1*
COc1cccc(NC(=O)c2csc3c2CCCC3)c1,-0.6,0.1,10.4,-0.9,0.6,13.0*,10.4,8.5
CC1(Cc2ccc(F)cc2)C(=O)Nc2ccc(S(=O)(=O)NC3CCCCC3)cc21 (stereo unspecified),-1.4,-0.5,5.0,x,x,9.1*,-1.7,4.4
COc1ccc(Cl)cc1S(=O)(=O)N1CCN(C(=O)CSc2nc3ccccc3nc2N2CCCC2)CC1,x,x,-0.4,x,x,3.1,x,x
Cc1ccc(S(=O)(=O)N2C[C@H]3C(=O)C[C@@H](c4ccccc4)N(S(=O)(=O)c4ccc(C)cc4)[C@H]3C[C@H]2c2cccc3ccccc23)cc1,1.6,-0.5,6.6,x,x,11.0*,17.9,13.5*
CCOC(=O)[C@]12CCCCC/C=C\1N(CCc1ccc(Cl)cc1)C(=O)[C@H]2CC(=O)N1CCC(c2ccccc2)CC1,x,x,7.2,x,x,1.4,x,x
Cc1ccc(OCC(=O)Nc2ccncc2)cc1C,13.6,-0.2,-14.2,x,-1.4,-4.9,x,x
Cc1ccc(S(=O)(=O)N2CCCc3cc(NC(=O)c4c(F)cccc4F)ccc32)cc1,0.1,0.1,16.7,-18.1,-0.8,12.5*,27.4*,13.8*
CCNC(=S)N1CCc2cc(OC)c(OC)cc2C1COc1ccc(OC)cc1 (stereo unspecified),-2.2,0.1,3.5,16.1,-1.9,2.6,x,x
COc1cc(NC(=O)C2CCCN(S(=O)(=O)c3ccc(Br)s3)C2)cc(OC)c1 (stereo unspecified),x,x,5.3,x,x,7.2,x,x
C=CC[C@H](CC(=O)N[C@H](CO)Cc1ccccc1)C(=O)N[C@H](COC(=O)[C@@H](CC=C)Cc1ccc(F)cc1)Cc1c[nH]c2ccccc12,1.6,0.2,x,x,-2.7,x,x,x
SMILES,MPTP inh,aDG glyco up,ADAM10 inh,Lipid droplet,V-ATPase pHluor,ADAM17 inh,ADAM10 ctr,ADAM17 confirm
CCc1nc2ccc(C(=O)Nc3ccc4c(c3)OCC(=O)N4)cn2c1N(CC)Cc1cccc(Br)c1,-1.7,0.2,13.6,x,x,9.1*,16.2,11.9*
O=C(CSc1nnc(COc2ccccc2)n1-c1ccccc1)Nc1ccc2c(c1)OCO2,x,x,0.0,x,x,1.0,x,x
CCN(CC)S(=O)(=O)c1ccc(N=Nc2c(C)[nH]n(C(N)=S)c2=O)cc1,1.3,-0.3,9.2,-3.8,-2.1,12.0*,8.2,2.7
COc1ccc(NC(=O)c2ccc3c(c2)NC(=O)CS3)cc1,-0.6,0.0,4.5,x,-2.8,9.5*,9.4,6.3
O=C(CSc1nnc(COc2ccc(Cl)cc2)n1Cc1ccco1)Nc1cccc2ccccc12,x,x,16.1,x,x,9.3*,36.2*,18.2*
O=C(OC12CCCN(C1)/C(=C/c1cccnc1)C2)c1ccccc1 (stereo unspecified),x,x,0.8,x,x,0.3,x,x
CC1CCc2c(C(=O)Oc3cccc(-n4cnnn4)c3)csc2C1 (stereo unspecified),4.8,0.3,18.9,x,-0.3,8.8*,15.2,11.0*
Nc1[nH]c(C(=O)c2ccccc2)c(-c2cc(F)ccc2Br)c1C(=O)NCCc1c[nH]c2ccccc12,x,x,13.0,x,x,10.3*,25.5*,15.9*
CCNC(=O)N(C)[C@H]1C[C@H]2c3[nH]c4cccc(-c5cccc(F)c5)c4c3CCN2C(=O)[C@H]1[C@H](C)O,x,x,i,x,x,-339.6,x,x
CSCCC(NC(=O)c1ccccc1)C(=O)N1CCN(C(=O)c2ccccc2)CC1 (stereo unspecified),-1.0,-0.1,3.0,x,3.1,-0.5,x,x
